Reference: EPA's CvTdb concentration-time database

Assays:
human [1] = assay: concentration in blood after dosing; negative times count back from the end of exposure; details: dosed: methylethylketone, inhalation, duration: 4 hr, male
Outline: (§1)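 Sampling and analytical methods are those of each source and frequently went unreported. The concentration-versus-time and amount-versus-time points were compiled from published in vivo toxicokinetic studies and two structured collections. Most were digitised from plot screenshots with WebPlotDigitizer, with others copied from tables, in the reported units.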

Rat [2] = assay: concentration in plasma after dosing; details: dosed: Isoeugenol, 70 mg/kg, oral, Male, F344/N
Rat [3] = assay: concentration in plasma after dosing; details: dosed: Isoeugenol, 17 mg/kg, oral, Female, F344/N
Rat [4] = assay: concentration in plasma after dosing; details: 10 min; dosed: Isoeugenol; 17 mg/kg; oral; Male; F344/N
Rat [5] = assay: concentration in plasma after dosing; details: dosed: Isoeugenol, 70 mg/kg, oral, Male, F344/N; remark: listed apart in the source
human [6] = assay: concentration in expired air after dosing; details: dosed: styrene, inhalation
Outline: as §1

Rat [7] = assay: concentration in plasma after dosing; details: dosed: Tetralin, 20 mg/kg, iv, Female, Harlan Sprague Dawley
Rat [8] = assay: concentration in plasma after dosing; details: dosed: Tetralin, 20 mg/kg, iv, Female, Harlan Sprague Dawley; remark: listed apart in the source
Rat [9] = assay: concentration in plasma after dosing; details: dosed: Tetralin, 2 mg/kg, iv, Male, F344
Rat [10] = assay: concentration in plasma after dosing; details: 4 h; dosed: Tetralin; 20 mg/kg; iv; Male; F344

CCC(C)=O [methylethylketone]
human [1]
Details | concentration in blood [µM]
0.1373 h, 400 ppm | 216
0.1381 h, 200 ppm | 70.4
0.1632 h, 25 ppm | 2.96
0.1664 h, 25 ppm | 3.3
0.3028 h, 200 ppm | 74.4
0.3068 h, 400 ppm | 201
0.3094 h, 200 ppm | 54.5
0.3251 h, 25 ppm | 2.53
0.3266 h, 25 ppm | 2.69
0.4719 h, 200 ppm | 65.3
0.4774 h, 25 ppm | 2.09
0.4845 h, 200 ppm | 49.1
0.4885 h, 25 ppm | 2.26
0.9614 h, 200 ppm | 40.1
0.9652 h, 200 ppm | 50.5
0.9754 h, 400 ppm | 150
0.9842 h, 25 ppm | 1.52
0.985 h, 25 ppm | 1.61
1.481 h, 200 ppm | 44.7
1.482 h, 200 ppm | 22.9
1.484 h, 400 ppm | 121
1.968 h, 200 ppm | 25.4
1.969 h, 200 ppm | 17.2
1.978 h, 400 ppm | 115
1.982 h, 25 ppm | 0.771
1.983 h, 25 ppm | 0.828
2.965 h, 200 ppm | 24.3
2.966 h, 200 ppm | 14.6
2.966 h, 400 ppm | 98.4
2.996 h, 25 ppm | 0.635
3 h, 25 ppm | 0.521
3.971 h, 200 ppm | 9.24
3.974 h, 200 ppm | 5.93
4.006 h, 25 ppm | 0.63
4.01 h, 25 ppm | 0.532
4.323 h, 400 ppm | 48
4.987 h, 400 ppm | 33.2
5.414 h, 200 ppm | 3.68
5.418 h, 200 ppm | 2.75
7.74 h, 200 ppm | 1.75
28 min, 400 ppm | 171

human [1], during exposure
Details | concentration in blood [µM]
-122 s, 25 ppm | 4.68
-83 s, 200 ppm | 100
-69 s, 25 ppm | 4.74
-46 s, 400 ppm | 230
-3.994 h, 25 ppm | 0.18
-3.993 h, 25 ppm | 0.263
-3.835 h, 25 ppm | 1.85
-3.83 h, 400 ppm | 47.8
-3.827 h, 25 ppm | 2.22
-3.739 h, 200 ppm | 24.1
-3.681 h, 25 ppm | 2.14
-3.67 h, 25 ppm | 2.79
-3.661 h, 400 ppm | 68.3
-3.508 h, 25 ppm | 2.38
-3.505 h, 25 ppm | 2.71
-3.477 h, 400 ppm | 80
-3.248 h, 200 ppm | 54.2
-3.243 h, 200 ppm | 41.8
-2.997 h, 25 ppm | 3.29
-2.993 h, 25 ppm | 2.68
-2.992 h, 400 ppm | 112
-2.506 h, 200 ppm | 55
-2.505 h, 200 ppm | 58.5
-2.503 h, 400 ppm | 162
-2.017 h, 25 ppm | 3.04
-2.012 h, 25 ppm | 3.56
-1.994 h, 400 ppm | 177
-1.527 h, 200 ppm | 81.5
-1.508 h, 200 ppm | 69.5
-1.022 h, 25 ppm | 4.44
-1.012 h, 25 ppm | 4.01
-1.006 h, 400 ppm | 215
-1 min, 200 ppm | 93
-0.7876 h, 200 ppm | 88.3
-0.7835 h, 200 ppm | 86.7

C/C=C/c1ccc(O)c(OC)c1 [Isoeugenol]
Details | concentration in plasma [ng/mL]
Rat [2], 5 h | 66.8
Rat [2], 10 min | 353
Rat [3], 1 h | 129
Rat [3], 5 h | 69.7
Rat [5], 6 h | 240
Rat [5], 20 min | 1840

Details | concentration in plasma [ng/mL]
Rat [4] | 209

C=Cc1ccccc1 [styrene]
human [6], male
Details | concentration in expired air [ppm]
0.1527 h, 51 ppm, duration: 1 hr | 0.506
0.2175 h, 376 ppm, duration: 1 hr | 4
0.2306 h, 216 ppm, duration: 1 hr | 2.27
0.2368 h, 51 ppm, duration: 1 hr | 0.409
0.2553 h, 99 ppm, duration: 7 hr | 1.24
0.3483 h, 99 ppm, duration: 7 hr | 1.14
0.4469 h, 376 ppm, duration: 1 hr | 3.1
0.4803 h, 51 ppm, duration: 1 hr | 0.317
0.5105 h, 99 ppm, duration: 7 hr | 1.08
0.7137 h, 376 ppm, duration: 1 hr | 2.21
0.8189 h, 99 ppm, duration: 7 hr | 0.876
0.9608 h, 216 ppm, duration: 1 hr | 0.927
0.9799 h, 51 ppm, duration: 1 hr | 0.0904
1.046 h, 376 ppm, duration: 1 hr | 1.29
1.064 h, 99 ppm, duration: 7 hr | 0.733
1.944 h, 99 ppm, duration: 7 hr | 0.648
1.964 h, 216 ppm, duration: 1 hr | 0.501
1.984 h, 376 ppm, duration: 1 hr | 0.934
1.988 h, 51 ppm, duration: 1 hr | 0.0505
2.93 h, 99 ppm, duration: 7 hr | 0.521
2.954 h, 376 ppm, duration: 1 hr | 0.719
2.958 h, 216 ppm, duration: 1 hr | 0.345
3.928 h, 216 ppm, duration: 1 hr | 0.226
3.963 h, 376 ppm, duration: 1 hr | 0.827
4.085 h, 99 ppm, duration: 7 hr | 0.403
4.943 h, 376 ppm, duration: 1 hr | 0.594
4.946 h, 216 ppm, duration: 1 hr | 0.197
4.988 h, 99 ppm, duration: 7 hr | 0.355
5.975 h, 376 ppm, duration: 1 hr | 0.586
5.991 h, 216 ppm, duration: 1 hr | 0.112
5.998 h, 99 ppm, duration: 7 hr | 0.242
7.018 h, 216 ppm, duration: 1 hr | 0.0821
19 s, 51 ppm, duration: 1 hr | 14.8
41 s, 216 ppm, duration: 1 hr | 4.56
65 s, 51 ppm, duration: 1 hr | 1.02
96 s, 376 ppm, duration: 1 hr | 9.08
141 s, 216 ppm, duration: 1 hr | 3.69
148 s, 51 ppm, duration: 1 hr | 0.849
148 s, 99 ppm, duration: 7 hr | 2.17
196 s, 376 ppm, duration: 1 hr | 7.4
214 s, 51 ppm, duration: 1 hr | 0.744
251 s, 99 ppm, duration: 7 hr | 1.35

human [6], 80 ppm, duration: 6 hr
Details | concentration in expired air [ng/mL]
6.225 h | 4.3
6.495 h | 2.75
7.17 h | 1.58
8.16 h | 1.16
10.28 h | 0.549
12.21 h | 0.402
14.37 h | 0.315
18.33 h | 0.308
23.51 h | 0.257
30.62 h | 0.148
46.95 h | 0.102

c1ccc2c(c1)CCCC2 [Tetralin]
concentration in plasma [µg/g]
Details | 0.505 h | 4 h | 5 min | 8 h
Rat [7] | 5.59 | – | – | 0.077
Rat [8] | – | 0.204 | 20.3 | –
Rat [9] | 0.246 | – | – | 0.00426

Details | concentration in plasma [µg/g]
Rat [10] | 0.15
